Columns and labels:
Type in all cases: functional, MT2
[1] = test system: Human immunodeficiency virus 1; assay: Antiviral activity against Human immunodeficiency virus 1 isolate 22 harboring Gag-capsid V215L, H219Q, I223V, N252S, P255A, L268M and A340G mutant gene and Protease L19I, E35D, M36I, S37N, L63P, V77I and I93L mutant gene infected in human MT-2 cells by XTT-assay relative to wild-type
Outline: (§1)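 Patient Gag-protease (SfoI-XmaI) fragments were ligated into the pXXLAI backbone, with colonies pooled to keep quasispecies. Virus came from 293T transfection, harvested at 2 days. MT-2 infection at 37°C used an input giving XTT signal-to-noise of 2.5–4.0 (≈MOI 0.001). Cells at ≈17,000/well with drug dilutions, 5 days, 37°C; XTT 1 h, A450–650. EC50 from % cell death; fold change vs wild-type LAI.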

[2] = test system: Human immunodeficiency virus 1; assay: Antiviral activity against Human immunodeficiency virus 1 isolate 32 harboring Gag-capsid, I138L, A146P, I147L, V159I, V215L, I223A, N252S/N, T280V and S310T and protease R41K/R, I62V, L63P, V77I and I93L mutant gene infected in human MT-2 cells by XTT-assay relative to wild-type; outline: as §1
[3] = test system: Human immunodeficiency virus 1; assay: Antiviral activity against Human immunodeficiency virus 1 isolate 8 harboring Gag-capsid V215T mutant gene and protease L10I, L24I, L33F, S37N, R41K, I54V, D60E, I62V, L63P, A71V, V77I, V82A and I84V mutant gene infected in human MT-2 cells by XTT-assay relative to wild-type; outline: as §1
[4] = test system: Human immunodeficiency virus 1; assay: Antiviral activity against Human immunodeficiency virus 1 isolate 28 harboring Gag-capsid I138M mutant gene and protease L10I, I13V, L23I, L33F, S37N, M46I, I54V, K55R, R57K, Q58E, D60E, I62V, L63P, A71I, I72V, L76V, V77I, V82A, I84V, I85V, L89M, L90M and I93L mutant gene infected in human MT-2 cells by XTT-assay relative to wild-type; outline: as §1
[5] = test system: Human immunodeficiency virus 1; assay: Antiviral activity against Human immunodeficiency virus 1 isolate 37 harboring Gag-capsid V135I, I138P, V143I, Q182H, V215L/V, V218P/A, H219Q, I223V, E230D, N252S, T280A, R286K, K302R and G357S mutant gene and protease S37D, R41K, L63P and I93L mutant gene infected in human MT-2 cells by XTT-assay relative to wild-type; outline: as §1
[6] = test system: Human immunodeficiency virus 1; assay: Antiviral activity against Human immunodeficiency virus 1 isolate 9 harboring Gag-capsid I138L, A146S, I147L, V215L, N252H, T280A, A340G and E345D mutant gene and protease L10I, I13V, K20M, L33V, M36I, S37N, I54V, R57K, I62V, L63P, I66L, A71V, G73S, P79A, I84V and L90M mutant gene infected in human MT-2 cells by XTT-assay relative to wild-type; outline: as §1
[7] = test system: Human immunodeficiency virus 1; assay: Antiviral activity against Human immunodeficiency virus 1 isolate 27 harboring Gag-capsid I138L, S173T/S, V215L, L268M, R275K/R, T280V, S310T, E319D and G357S and protease L10I, I15V, L19V, V32I, L33F, M46I, I54V, K55R, R57K, L63P, C67F, H69Q, A71V, G73C/G, V82A, L90M and Q92K mutant gene and deletion at A341 in Gag- capsid infected in human MT-2 cells by XTT-assay relative to wild-type; outline: as §1
[8] = test system: Human immunodeficiency virus 1; assay: Antiviral activity against Human immunodeficiency virus 1 isolate 1 harboring Gag-capsid I138L, V159I, E203D, V215L, I223V, T280V, E312D and V323I mutant gene and protease L10I, K20R, M36I, S37N, G48V, I54M, I62V, L63P, A71V, I72V, V82A, I84V, L90M and I93L/I mutant gene infected in human MT-2 cells by XTT-assay relative to wild-type; outline: as §1
[9] = test system: Human immunodeficiency virus 1; assay: Antiviral activity against Human immunodeficiency virus 1 isolate 6 harboring Gag-capsid I138L and V215L mutant gene and protease L10I, S37N, M46L, G48V, R57K, L63P, I66F, A71V, V82T and I84V mutant gene infected in human MT-2 cells by XTT-assay relative to wild-type; outline: as §1
[10] = test system: Human immunodeficiency virus 1; assay: Antiviral activity against Human immunodeficiency virus 1 isolate 35 harboring Gag-capsid V159I, I223T, N252S, A326S/A, A340G and G357S mutant gene and protease I15V, G16E, E35D, S37N, L63H and I72V mutant gene infected in human MT-2 cells by XTT-assay relative to wild-type; outline: as §1
[11] = test system: Human immunodeficiency virus 1; assay: Antiviral activity against Human immunodeficiency virus 1 isolate 38 harboring Gag-capsid I138L, I147L, V215L, H219Q/H, I223V, N252H, P292S, A336S/A and A340G mutant gene and protease E35D, S37A and L63P mutant gene infected in human MT-2 cells by XTT-assay relative to wild-type; outline: as §1
[12] = test system: Human immunodeficiency virus 1; assay: Antiviral activity against Human immunodeficiency virus 1 isolate 23 harboring Gag-capsid I138L, V215L, E319D, A340G, G357S and V362I mutant gene and protease L10V, V11L, V32I, L33F, E34Q, E35D, M36L, S37T, M46I, I47V, G48V, I54M, I62V, L63P, I64V, I72V, T74S, V77I, V82A, I84V and T91S mutant gene infected in human MT-2 cells by XTT-assay relative to wild-type; outline: as §1
[13] = test system: Human immunodeficiency virus 1; assay: Antiviral activity against Human immunodeficiency virus 1 isolate 12 harboring Gag-capsid I138L E207D, V215L, V218P, H219Q, M228I, G248T, T280S, E312D, A340G, G357S and V362I mutant gene and protease S37N, I62V/I, L63P, I64L and V82I mutant gene infected in human MT-2 cells by XTT-assay relative to wild-type; outline: as §1
[14] = test system: Human immunodeficiency virus 1; assay: Antiviral activity against Human immunodeficiency virus 1 isolate 2 harboring Gag-capsid A146P, S173A, V215L, H219P, E230D, N252S, R264K, L268M and A340G mutant gene and protease L10I, I15V, K20R, M36I, S37N, M46I, L63P, T80A, V82A, N83H, I84V, I85T and L90M mutant gene infected in human MT-2 cells by XTT-assay relative to wild-type; outline: as §1
[15] = test system: Human immunodeficiency virus 1; assay: Antiviral activity against Human immunodeficiency virus 1 isolate 4 harboring Gag-capsid A146P, V159I, K162R, Q182S, T186I, V215L, I223G/V, N252G, P255A, E260D, E312D and G357S mutant gene and protease L10R, S37N, M46L, I62V, L63P, A71V, T74S, V82T, L90M and I93L mutant gene infected in human MT-2 cells by XTT-assay relative to wild-type; outline: as §1

Compound | fold change (FC) [1] | fold change (FC) [2] | fold change (FC) [3] | fold change (FC) [4] | fold change (FC) [5] | fold change (FC) [6] | fold change (FC) [7] | fold change (FC) [8] | fold change (FC) [9] | fold change (FC) [10] | fold change (FC) [11] | fold change (FC) [12] | fold change (FC) [13] | fold change (FC) [14] | fold change (FC) [15]
COC(=O)N[C@H](C(=O)N[C@@H](Cc1ccccc1)[C@@H](O)CN(Cc1ccc(-c2ccccn2)cc1)NC(=O)[C@@H](NC(=O)OC)C(C)(C)C)C(C)(C)C [ATAZANAVIR] | 1.3 | 1.2 | 29 | 14.4 | 0.9 | 44.4 | 52.1 | 62.9 | 29.2 | 0.9 | 1.2 | 521 | 1.2 | 10.7 | 13.3
Cc1cccc(C)c1OCC(=O)N[C@@H](Cc1ccccc1)[C@@H](O)C[C@H](Cc1ccccc1)NC(=O)[C@H](C(C)C)N1CCCNC1=O [LOPINAVIR] | 0.9 | 0.5 | 28.7 | 99.3 | 0.8 | 16.5 | 29.2 | 22.1 | 3.4 | 1 | 0.9 | 203 | 1.1 | 15.5 | 15.2

— ChEMBL document CHEMBL1275586, “Phenotypic susceptibility to bevirimat in isolates from HIV-1-infected patients without prior exposure to bevirimat” (Antimicrob Agents Chemother, 2010)
